Test results published in ChEMBL document CHEMBL3091364, “Benzyloxybenzylammonium chlorides: Simple amine salts that display anticonvulsant activity” (Bioorg Med Chem, 2013).
Active and inactive are the calls of the source. The calls are words filed in the database; no cut-off is given here.

How the values were obtained:
Mus musculus [1] = experiment: Anticonvulsant activity in albino CF-1 mouse assessed as protection against maximal electroshock-induced seizures at 100 mg/kg, ip; type: functional, organism-based; parameters: dose 100 mg/kg
In short: (§1)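 Screened under the NINDS ASP in male albino Carworth Farms No. 1 mice (ip) or male albino Sprague-Dawley rats (ip or po), using MES, 6 Hz (32 mA) and subcutaneous pentylenetetrazol seizure tests. Initial qualitative tests used preset doses (e.g., 30, 50, 100 mg/kg). ED50 values with 95% confidence intervals came from dose–response data collected at the time of peak effect.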

Mus musculus [2] = experiment: Anticonvulsant activity in ip dosed albino CF-1 mouse assessed as protection against 6 Hz psychomotor seizure measured at 0.5 hrs; type: functional; conditions: albino CF-1, ip; in short: as §1

SMILES	Activity (Mus musculus [1])	ED50 (Mus musculus [2]) [mg/kg]
Fc1cccc(COc2ccccc2)c1	inactive	
COC[C@@H](NC(C)=O)C(=O)NCc1ccccc1 [LACOSAMIDE]		10
